Test results as given in ChEMBL document CHEMBL3259611, “Suppression of inflammatory responses by handelin, a guaianolide dimer from Chrysanthemum boreale, via downregulation of NF-κB signaling and pro-inflammatory cytokine production” (J Nat Prod, 2014).
Calls of active or inactive are those of the source. The calls are words filed in the database; no cut-off is given here.

Columns and labels:
RAW264.7 [1] = assay: Antiinflammatory activity in mouse RAW264.7 cells assessed as inhibition LPS-induced TNF-alpha protein expression after 4 hrs by Western blotting analysis; type: functional, cell-based
Outline: (§1)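 RAW 264.7 cells stimulated with LPS (1 μg/mL) with or without compound for 4 h. Lysates were resolved by 6−15% SDS-PAGE and blotted to PVDF. Blocked in 5% milk/PBST, primary antibody overnight at 4 °C, secondary antibody 2 h, detected by ECL. Triplicate, representative of three experiments.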

RAW264.7 [2] = assay: Inhibition of LPS-induced NFkappaB transcriptional activity in mouse RAW264.7 cells assessed as […] at 10 uM after 30 mins by Western blotting analysis relative to control; type: cell-based
Outline: (§2)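 Macrophages were exposed to compound for 30 min before LPS stimulation, with proteins extracted 30 min later. Nuclear extracts were prepared in Tris/KCl/NP-40 lysis buffer, then 420 mM NaCl buffer, and the cytosolic fraction was kept for IκB-α. Western blot on PVDF with ECL detection. Tests in triplicate; representative of three separate experiments.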

RAW264.7 [3] = assay: Antiinflammatory activity in mouse RAW264.7 cells assessed as inhibition of LPS-induced nitric oxide production at 40 uM administered 30 mins prior to LPS challenge measured after 20 hrs by Griess assay relative to control; type: functional
Outline: (§3)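 RAW 264.7 cells at 3 × 10^5 cells/mL in phenol red-free 10% FBS DMEM, pretreated for 30 min, then given 1 μg/mL LPS for 20 h. Nitrite in the medium was read by Griess reaction at 540 nm against a sodium nitrite standard curve. % inhibition was calculated versus vehicle control, and IC50 by nonlinear regression. Mean ± SD of triplicates.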

Rattus norvegicus [4] = assay: Antiinflammatory activity in rat paw edema model assessed as inhibition of carrageenan-induced iNOS protein expression in paw tissue at 20 mg/kg, po administered 30 mins prior to carrageenan challenge measured after 6 hrs by Western blotting analysis relative to vehicle-treated control; type: functional, organism-based; set-up: dose 20 mg/kg
Outline: (§4)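 SD rats received compound orally in 0.5% CMC-Na 30 min before subplantar injection of 0.1 mL 1% carrageenan in saline. Paws were removed at 6 h, homogenized, and iNOS, COX-2 and IL-1β were assessed by Western blot. Triplicate, representative of three experiments.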

RAW264.7 [5] = assay: Antiinflammatory activity in mouse RAW264.7 cells assessed as inhibition LPS-induced IL-1beta protein expression at 40 uM after 4 hrs by Western blotting analysis; type: functional; outline: as §1
JNK1/JNK2 (Mus musculus) [6] = biological target: T1, JNK1/JNK2 (Mus musculus) (UniProt Q91Y86+Q9WTU6); assay: Inhibition LPS-induced JNK1/2 phosphorylation at Thr183/[…] in mouse RAW264.7 cells at 40 uM administered 30 mins prior to LPS challenge measured after 30 mins by Western blotting analysis; type: cell-based
Outline: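 RAW 264.7 cells pretreated with compound for 30 min, then stimulated with LPS for an additional 30 min. Lysates resolved by 6−15% SDS-PAGE and blotted to PVDF. Primary antibodies were applied overnight at 4 °C and secondary antibodies for 2 h at room temperature. Detection by ECL. Tests in triplicate; blots representative of three separate experiments.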

JNK1/JNK2 (Mus musculus) [7] = biological target: T1, JNK1/JNK2 (Mus musculus); assay: Inhibition LPS-induced JNK1/2 phosphorylation at Thr183/[…] in mouse RAW264.7 cells at 10 uM administered 30 mins prior to LPS challenge measured after 30 mins by Western blotting analysis; type: cell-based
Outline: (§5)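 RAW 264.7 cells pretreated with compound for 30 min, then stimulated with LPS for 30 min. Protein extracts were Western blotted for phosphorylated ERK and JNK (SDS-PAGE, PVDF, ECL detection).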

RAW264.7 [8] = assay: Antiinflammatory activity in mouse RAW264.7 cells assessed as inhibition LPS-induced IL-1beta protein expression at 20 uM after 4 hrs by Western blotting analysis; type: functional; outline: as §1
RAW264.7 [9] = assay: Antiinflammatory activity in mouse RAW264.7 cells assessed as inhibition of LPS-induced iNOS protein expression after 16 hrs by Western blotting analysis; type: functional, cell-based
RAW264.7 [10] = assay: Antiinflammatory activity in mouse RAW264.7 cells assessed as inhibition of LPS-induced nitric oxide production at 20 uM administered 30 mins prior to LPS challenge measured after 20 hrs by Griess assay relative to control; type: functional; outline: as §3
[11] = biological target: Transcription factor p65 (Mus musculus) (UniProt Q04207); assay: Inhibition of LPS-induced NFkappaB P65 protein nuclear translocation in mouse RAW264.7 cells at 40 uM after 30 mins by Western blotting analysis relative to control; type: cell-based; outline: as §2
[12] = biological target: T2, Mitogen-activated protein kinase 1 and 3 (ERK2 and ERK1) (Mus musculus) (UniProt P63085+Q63844); assay: Inhibition LPS-induced ERK1/2 phosphorylation at Thr202/Tyr204 in mouse RAW264.7 cells at 10 uM administered 30 mins prior to LPS challenge measured after 30 mins by Western blotting analysis; type: cell-based; outline: as §5
RAW264.7 [13] = assay: Antiinflammatory activity in mouse RAW264.7 cells assessed as inhibition of LPS-induced COX2 mRNA expression at 20 uM after 5 hrs by RT-PCR analysis relative to control; type: functional
Outline: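 RAW 264.7 cells exposed to 1 μg/mL LPS with or without compound for 5 h. Total RNA was analysed by RT-PCR: 25−30 cycles with annealing at 55 °C. Products were separated on 2% agarose gel with SYBR-Safe staining. Experiments in triplicate.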

RAW264.7 [14] = assay: Antiinflammatory activity in mouse RAW264.7 cells assessed as inhibition of LPS-induced nitric oxide production administered 30 mins prior to LPS challenge measured after 20 hrs by Griess assay; type: functional, cell-based; outline: as §3
Rattus norvegicus [15] = assay: Antiinflammatory activity in rat paw edema model assessed as inhibition of carrageenan-induced COX2 protein expression in paw tissue at 20 mg/kg, po administered 30 mins prior to carrageenan challenge measured after 6 hrs by Western blotting analysis relative to vehicle-treated control; type: functional, organism-based; set-up: dose 20 mg/kg; outline: as §4
JNK1/JNK2 (Mus musculus) [16] = biological target: T1, JNK1/JNK2 (Mus musculus); assay: Inhibition LPS-induced JNK1/2 phosphorylation at Thr183/[…] in mouse RAW264.7 cells at 20 uM administered 30 mins prior to LPS challenge measured after 30 mins by Western blotting analysis; type: cell-based; outline: as §5
[17] = biological target: Transcription factor p65 (Mus musculus) (UniProt Q04207); assay: Inhibition of LPS-induced NF-kappaB p65 binding to DNA in mouse RAW264.7 cells at 10 to 40 uM after 1.5 hrs by spectrophotometry in presence of mutant oligonucleotide; type: cell-based
[18] = biological target: T2, Mitogen-activated protein kinase 1 and 3 (ERK2 and ERK1) (Mus musculus); assay: Inhibition LPS-induced ERK1/2 phosphorylation at Thr202/Tyr204 in mouse RAW264.7 cells at 40 uM administered 30 mins prior to LPS challenge measured after 30 mins by Western blotting analysis; type: cell-based; outline: as §5
Rattus norvegicus [19] = assay: Antiinflammatory activity in rat paw edema model assessed as inhibition of carrageenan-induced paw edema at 10 mg/kg, po administered 30 mins prior to carrageenan challenge measured after 4 hrs relative to vehicle-treated control; type: functional
Outline: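 Male SD rats (150−170 g) given compound orally in 0.5% CMC-Na 30 min before subplantar injection of 0.1 mL 1% carrageenan; the contralateral paw received saline. Paw volume was measured by plethysmometer from 0 to 6 h, with inhibition taken at 4 h versus vehicle. Mean ± SD, n = 6.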

RAW264.7 [20] = assay: Antiinflammatory activity in mouse RAW264.7 cells assessed as inhibition LPS-induced TNF-alpha protein expression at 40 uM after 4 hrs by Western blotting analysis relative to control; type: functional

T1 sequence (Q91Y86 whole entry, looked up): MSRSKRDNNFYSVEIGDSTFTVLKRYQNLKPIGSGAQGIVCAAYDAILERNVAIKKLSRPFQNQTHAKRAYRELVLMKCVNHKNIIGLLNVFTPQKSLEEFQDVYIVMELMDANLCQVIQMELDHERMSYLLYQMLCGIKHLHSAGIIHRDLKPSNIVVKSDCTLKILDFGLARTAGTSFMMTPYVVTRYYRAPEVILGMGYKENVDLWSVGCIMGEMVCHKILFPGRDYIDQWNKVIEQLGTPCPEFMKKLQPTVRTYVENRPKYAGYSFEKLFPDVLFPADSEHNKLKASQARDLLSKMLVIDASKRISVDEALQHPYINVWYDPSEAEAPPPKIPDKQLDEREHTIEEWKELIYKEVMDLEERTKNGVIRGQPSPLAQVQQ
T1 sequence (Q9WTU6 whole entry, looked up): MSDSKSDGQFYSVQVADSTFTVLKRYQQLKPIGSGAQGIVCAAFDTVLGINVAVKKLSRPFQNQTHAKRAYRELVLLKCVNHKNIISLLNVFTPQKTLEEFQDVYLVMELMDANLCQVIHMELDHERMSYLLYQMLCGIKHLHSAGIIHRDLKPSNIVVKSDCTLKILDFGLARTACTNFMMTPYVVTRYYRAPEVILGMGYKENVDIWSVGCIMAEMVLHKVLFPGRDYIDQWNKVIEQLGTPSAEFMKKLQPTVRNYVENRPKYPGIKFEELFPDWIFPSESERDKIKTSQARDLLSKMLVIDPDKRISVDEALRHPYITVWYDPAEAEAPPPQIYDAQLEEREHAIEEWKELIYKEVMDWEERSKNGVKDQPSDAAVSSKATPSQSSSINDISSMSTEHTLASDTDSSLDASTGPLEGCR
T2 sequence (P63085 whole entry, looked up): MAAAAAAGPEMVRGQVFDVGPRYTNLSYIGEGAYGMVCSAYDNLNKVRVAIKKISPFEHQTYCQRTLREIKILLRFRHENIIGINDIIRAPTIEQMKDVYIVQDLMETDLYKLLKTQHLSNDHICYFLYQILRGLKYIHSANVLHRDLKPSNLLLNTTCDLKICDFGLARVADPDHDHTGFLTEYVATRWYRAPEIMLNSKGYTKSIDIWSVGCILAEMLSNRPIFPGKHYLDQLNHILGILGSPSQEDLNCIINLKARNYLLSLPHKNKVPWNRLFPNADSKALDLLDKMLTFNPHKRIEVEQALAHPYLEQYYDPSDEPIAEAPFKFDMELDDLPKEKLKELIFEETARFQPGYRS
T2 sequence (Q63844 whole entry, looked up): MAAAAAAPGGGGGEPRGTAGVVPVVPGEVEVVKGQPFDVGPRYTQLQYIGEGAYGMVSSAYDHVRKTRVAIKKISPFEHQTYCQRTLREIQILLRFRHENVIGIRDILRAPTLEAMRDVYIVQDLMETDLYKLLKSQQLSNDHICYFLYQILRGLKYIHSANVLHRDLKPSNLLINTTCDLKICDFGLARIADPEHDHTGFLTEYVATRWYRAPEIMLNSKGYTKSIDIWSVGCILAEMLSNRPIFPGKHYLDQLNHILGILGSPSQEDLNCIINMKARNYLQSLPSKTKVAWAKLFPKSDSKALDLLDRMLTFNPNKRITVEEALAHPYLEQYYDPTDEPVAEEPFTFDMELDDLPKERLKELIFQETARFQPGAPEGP
Chain of Transcription factor p65 (Mus musculus) (Q04207 whole entry): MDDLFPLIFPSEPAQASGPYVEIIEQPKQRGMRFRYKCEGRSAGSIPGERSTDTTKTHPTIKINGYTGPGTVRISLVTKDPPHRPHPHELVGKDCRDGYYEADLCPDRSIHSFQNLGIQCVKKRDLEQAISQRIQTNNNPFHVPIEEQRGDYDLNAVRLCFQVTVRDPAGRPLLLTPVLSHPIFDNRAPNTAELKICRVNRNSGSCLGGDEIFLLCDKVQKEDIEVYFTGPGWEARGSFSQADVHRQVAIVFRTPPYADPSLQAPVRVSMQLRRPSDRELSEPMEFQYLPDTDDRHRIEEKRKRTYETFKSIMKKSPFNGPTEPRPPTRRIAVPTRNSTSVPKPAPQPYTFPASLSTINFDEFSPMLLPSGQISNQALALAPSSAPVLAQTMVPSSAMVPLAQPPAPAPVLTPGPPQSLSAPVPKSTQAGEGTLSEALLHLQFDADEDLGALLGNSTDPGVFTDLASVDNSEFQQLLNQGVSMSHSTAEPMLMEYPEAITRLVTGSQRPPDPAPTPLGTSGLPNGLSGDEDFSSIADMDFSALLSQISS

Question: How did the inhibition (RAW264.7 [1]) turn out when `C=C1C(=O)O[C@@H]2[C@@H]3[C@@]4(C=C[C@@]3(C)[C@]3(C4)C(=O)O[C@@H]4[C@H]5C(C)=CC[C@H]5[C@](C)(O)C[C@H](OC(C)=O)[C@H]43)[C@](C)(O)CC[C@@H]12` was run?
Answer: Dose-dependent effect

Question: What about the fold change (FC) (RAW264.7 [2]) of the same compound?
Answer: 1.91

Question: What about the “inhibition (INH)” value (RAW264.7 [3]) of the same compound?
Answer: 98%

Question: And the inhibition (Rattus norvegicus [4])?
Answer: Active

Question: And the “fold change (FC)” value (RAW264.7 [5])?
Answer: 0.65

Question: What about the fold change (FC) (JNK1/JNK2 (Mus musculus) [6]) of the same compound?
Answer: 0.24

Question: What about the fold change (FC) (JNK1/JNK2 (Mus musculus) [7]) of the same compound?
Answer: 0.71

Question: What about the inhibition (JNK1/JNK2 (Mus musculus) [7]) of the same compound?
Answer: Active

Question: What about the “fold change (FC)” value (RAW264.7 [8]) of the same compound?
Answer: 0.67

Question: And the inhibition (RAW264.7 [9])?
Answer: Dose-dependent effect

Question: What about the “inhibition (INH)” value (RAW264.7 [10]) of the same compound?
Answer: >84%

Question: What about the fold change (FC) [11] of the same compound?
Answer: 0.49

Question: What about the fold change (FC) [12] of the same compound?
Answer: 0.76

Question: And the inhibition [12]?
Answer: Active

Question: And the “fold change (FC)” value (RAW264.7 [13])?
Answer: 0.58

Question: And the IC50 (RAW264.7 [14])?
Answer: 6.7 µM

Question: What about the inhibition (RAW264.7 [14]) of the same compound?
Answer: Dose-dependent effect

Question: What about the inhibition (Rattus norvegicus [15]) of the same compound?
Answer: Active

Question: And the fold change (FC) (JNK1/JNK2 (Mus musculus) [16])?
Answer: 0.54

Question: What about the inhibition [17] of the same compound?
Answer: Active

Question: And the fold change (FC) [18]?
Answer: 0.21

Question: And the inhibition in vivo at 10 mg/kg (Rattus norvegicus [19])?
Answer: 22%

Question: And the “fold change (FC)” value (RAW264.7 [20])?
Answer: 0.56
